Results published in ChEMBL document CHEMBL1159121, “Synthesis, in vitro structure-activity relationship, and in vivo studies of 2-arylthiazolidine-4-carboxylic acid amides as anticancer agents” (Bioorg Med Chem, 2010).

Experiments:
[1] = test system: HOP-62; assay: Growth inhibition of human HOP62 cells; format: functional
[2] = test system: NCI-H226; assay: Growth inhibition of human NCI-H226 cells; format: functional
[3] = test system: NCI-H23; assay: Growth inhibition of human NCI-H23 cells; format: functional
[4] = test system: NCI-H460; assay: Growth inhibition of human NCI-H460 cells; format: functional
[5] = test system: NCI-H522; assay: Growth inhibition of human NCI-H522 cells; format: functional
[6] = test system: COLO 205; assay: Growth inhibition of human COLO205 cells; format: functional
[7] = test system: HCC 2998; assay: Growth inhibition of human HCC2998 cells; format: functional
[8] = test system: HCT-116; assay: Growth inhibition of human HCT116 cells; format: functional
[9] = test system: HCT-15; assay: Growth inhibition of human HCT15 cells; format: functional
[10] = test system: HT-29; assay: Growth inhibition of human HT-29 cells; format: functional
[11] = test system: SW-620; assay: Growth inhibition of human SW620 cells; format: functional
[12] = test system: SF-268; assay: Growth inhibition of human SF268 cells; format: functional
[13] = test system: SF-295; assay: Growth inhibition of human SF295 cells; format: functional
[14] = test system: SNB-19; assay: Growth inhibition of human SNB19 cells; format: functional
[15] = test system: LOX IMVI; assay: Growth inhibition of human LOXIMVI cells; format: functional
[16] = test system: SK-MEL-28; assay: Growth inhibition of human SK-MEL-28 cells; format: functional
[17] = test system: SK-MEL-5; assay: Growth inhibition of human SK-MEL-5 cells; format: functional
[18] = test system: UACC-257; assay: Growth inhibition of human UACC257 cells; format: functional
[19] = test system: OVCAR-3; assay: Growth inhibition of human OVCAR-3 cells; format: functional
[20] = test system: OVCAR-4; assay: Growth inhibition of human OVCAR4 cells; format: functional
[21] = test system: OVCAR-5; assay: Growth inhibition of human OVCAR5 cells; format: functional
[22] = test system: 786-0; assay: Growth inhibition of human 786-0 cells; format: functional
[23] = test system: A498; assay: Growth inhibition of human A498 cells; format: functional
[24] = test system: SN12C; assay: Growth inhibition of human SN12C cells; format: functional
[25] = test system: TK-10; assay: Growth inhibition of human TK10 cells; format: functional
[26] = test system: UO-31; assay: Growth inhibition of human UO31 cells; format: functional
[27] = test system: PC-3; assay: Growth inhibition of human PC3 cells; format: functional
[28] = test system: DU-145; assay: Growth inhibition of human DU145 cells; format: functional
[29] = test system: MDA-MB-231; assay: Growth inhibition of human MDA-MB-231 cells; format: functional
[30] = Growth inhibition of human Hs 578T cells; format: functional
[31] = test system: MDA-MB-435; assay: Growth inhibition of human MDA-MB-435 cells; format: functional
[32] = test system: BT-549; assay: Growth inhibition of human BT549 cells; format: functional
[33] = Antiproliferative activity against mouse B16-F1 cells after 48 hrs by SRB assay; format: functional, cell-based; details: B16-F1, 48 h
In short: (§1)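 Melanoma lines and control fibroblasts grown at 37 °C, 5% CO2, then exposed to a wide concentration range for 48 h in round-bottom 96-well plates. Fixed with 10% TCA, stained with SRB, protein read at 560 nm. IC50 (50% growth inhibition versus untreated) obtained by nonlinear regression.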

[34] = Antiproliferative activity against human WM164 cells after 48 hrs by SRB assay; format: functional, cell-based; details: WM164, 48 h; in short: as §1
[35] = Cytotoxicity against human fibroblasts after 48 hrs by SRB assay; format: cell-based; details: Fibroblast; in short: as §1
[36] = test system: RH7777; assay: Cytotoxicity against rat RH7777 cells after 96 hrs by SRB assay; format: cell-based; details: RH7777, 96 h
In short: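 Prostate lines in RPMI1640/10% FBS; RH7777 in DMEM/10% FBS. Cells TCA-fixed, stained with 0.4% SRB, absorbance read at 540 nm. IC50 from nonlinear regression of % survival against concentration.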

[37] = test system: CCRF-CEM; assay: Growth inhibition of human CCRF-CEM cells; format: functional
[38] = test system: HL-60(TB); assay: Growth inhibition of human HL-60(TB) cells; format: functional
[39] = Growth inhibition of human […] cells; format: functional
[40] = test system: SR; assay: Growth inhibition of human SR cells; format: functional
[41] = test system: EKVX; assay: Growth inhibition of human EKVX cells; format: functional
[42] = read-out: LC50 (the source's name)

For `CCCCCCCCCCCCCCCCCCNC(=O)[C@@H]1CSC(c2ccccc2)N1` (mixture of isomers), the GI50 [1] was 1.77 µM, the TGI [1] was 3.15 µM and the CC50 [1, 42] was 5.61 µM. For the same compound, the GI50 [2] was 2.06 µM, the TGI [2] was 3.83 µM and the CC50 [2, 42] was 7.11 µM. For the same compound, the GI50 [3] was 1.84 µM, the TGI [3] was 3.36 µM and the CC50 [3, 42] was 6.17 µM. The GI50 [4] was 1.41 µM, the TGI [4] was 2.98 µM and the CC50 [4, 42] was 6.31 µM. The GI50 [5] was 3.52 µM, the TGI [5] was 12.3 µM and the CC50 [5, 42] was greater than 100 µM. For the same compound, the GI50 [6] was 2.32 µM, the TGI [6] was 4.98 µM and the CC50 [6, 42] was 12.7 µM. For the same compound, the GI50 [7] was 0.54 µM, the TGI [7] was 1.8 µM and the CC50 [7, 42] was 4.24 µM. It also gave a GI50 [8] of 1.31 µM, a TGI [8] of 2.58 µM and a CC50 [8, 42] of 5.08 µM. It also gave a GI50 [9] of 10.9 µM, a TGI [9] of 22.7 µM and a CC50 [9, 42] of 47.7 µM. It also gave a GI50 [10] of 1.75 µM, a TGI [10] of 3.41 µM and a CC50 [10, 42] of 6.67 µM. The GI50 [11] was 1.18 µM, the TGI [11] was 2.4 µM and the CC50 [11, 42] was 4.9 µM. For the same compound, the GI50 [12] was 1.2 µM, the TGI [12] was 2.57 µM and the CC50 [12, 42] was 5.53 µM. The GI50 [13] was 4.37 µM, the TGI [13] was 15.9 µM and the CC50 [13, 42] was 74.7 µM. It also gave a GI50 [14] of 2.03 µM, a TGI [14] of 3.66 µM and a CC50 [14, 42] of 6.6 µM. For the same compound, the GI50 [15] was 1.23 µM, the TGI [15] was 2.59 µM and the CC50 [15, 42] was 5.48 µM. The GI50 [16] was 1.49 µM, the TGI [16] was 2.81 µM and the CC50 [16, 42] was 5.3 µM. For the same compound, the GI50 [17] was 1.92 µM, the TGI [17] was 3.63 µM and the CC50 [17, 42] was 6.87 µM. For the same compound, the GI50 [18] was 2.13 µM, the TGI [18] was 4.23 µM and the CC50 [18, 42] was 8.4 µM. It also gave a GI50 [19] of 4.27 µM, a TGI [19] of 16.2 µM and a CC50 [19, 42] of 80.2 µM. It also gave a GI50 [20] of 2.61 µM, a TGI [20] of 5.41 µM and a CC50 [20, 42] of 17.5 µM. It also gave a GI50 [21] of 1.91 µM, a TGI [21] of 3.32 µM and a CC50 [21, 42] of 5.76 µM. It also gave a GI50 [22] of 1.78 µM, a TGI [22] of 3.17 µM and a CC50 [22, 42] of 5.63 µM. It also gave a GI50 [23] of 2.73 µM, a TGI [23] of 5.3 µM and a CC50 [23, 42] of 11.5 µM. For the same compound, the GI50 [24] was 1.94 µM, the TGI [24] was 3.35 µM and the CC50 [24, 42] was 5.79 µM. The GI50 [25] was 7.46 µM, the TGI [25] was 29.2 µM and the CC50 [25, 42] was greater than 100 µM. The GI50 [26] was 2.31 µM, the TGI [26] was 5.38 µM and the CC50 [26, 42] was 16.3 µM. For the same compound, the GI50 [27] was 2.97 µM, the TGI [27] was 10.7 µM and the CC50 [27, 42] was 32.8 µM. It also gave a GI50 [28] of 3.78 µM, a TGI [28] of 15.7 µM and a CC50 [28, 42] of 39.6 µM. It also gave a GI50 [29] of 1.61 µM, a TGI [29] of 3.12 µM and a CC50 [29, 42] of 6.05 µM. It also gave a GI50 [30] of 1.82 µM, a TGI [30] of 4.08 µM and a CC50 [30, 42] of 9.14 µM. It also gave a GI50 [31] of 2.01 µM, a TGI [31] of 4.12 µM and a CC50 [31, 42] of 8.45 µM. It also gave a GI50 [32] of 0.84 µM, a TGI [32] of 2.06 µM and a CC50 [32, 42] of 4.54 µM. It also gave an IC50 [33] of 15.5 µM, an IC50 [34] of 4.4 µM and an IC50 [35] of 29.8 µM. It also gave an IC50 [36] greater than 20 µM, a GI50 [37] of 0.56 µM and a TGI [37] of 2.1 µM. It also gave a CC50 [37, 42] of 6.5 µM, a GI50 [38] of 2.03 µM and a TGI [38] of 3.8 µM. It also gave a CC50 [38, 42] of 7.11 µM, a GI50 [39] of 2.12 µM and a TGI [39] of 4.63 µM. For the same compound, the CC50 [39, 42] was 11.7 µM, the GI50 [40] was 0.49 µM and the TGI [40] was 1.79 µM. The CC50 [40, 42] was 6.79 µM, the GI50 [41] was 2.12 µM and the TGI [41] was 4.72 µM. It also gave a CC50 [41, 42] of 12.3 µM.
